The test system of one data set is CYP3A4/5. Description: Inhibition of P450 activities by DB289: testosterone 6β-hydroxylation. Type of data set: in vitro ADME, human. To be noted: 3.0 μM DB289, pooled HLMs 0.25 mg/ml. In outline: (§1)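 Test compound (3.0 μM) was preincubated 0 and 15 min with pooled microsomes (0.25 mg/ml) and 2 mM NADPH (final concentrations). A P450-selective marker substrate was then added and marker activity measured. Reference selective chemical inhibitors were run for comparison (none for CYP4A11). Solvent-only controls.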

The nature of data set [1]: Incubation of DB289 with pooled human liver microsomes. The format is in vitro ADME. To be noted: 15 μM DB289, 0.2 mg/ml HLMs, NADPH. In outline: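 Pooled liver microsomes (50 donors, mixed gender) at 0.2 mg/ml with 15 μM substrate in a 1 ml mix, equilibrated 5 min at 37°C, then started with NADPH. Aliquots taken at 0, 5, 15, 30 and 120 min into ice-cold acetonitrile. LC/UV at 359 nm against an external 0.1–15 μM calibration; metabolites identified by retention time versus synthetic standards. Single determination; controls lacked NADPH, protein or substrate.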
(Microsomes from liver hold many membrane-bound enzymes, among them those of drug oxidation.)

The next data set has as its target recombinant human CYP3A5 (Homo sapiens, UniProt P20815). The experiment in a line: DB289 consumption by recombinant CYP3A5. The format is in vitro ADME. The settings on record: 3.0 μM DB289, 50 pmol/ml P450, 15 min. In outline:
(§2)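 Baculovirus-insect-cell Supersomes coexpressing human P450 with NADPH-P450 reductase; the CYP2E1 enzyme also had cytochrome b5. 3.0 μM substrate, 50 pmol/ml P450 (100 pmol/ml for CYP2C8 and CYP2C9), in 100 mM phosphate pH 7.4 with 3.3 mM MgCl2 and 1 mM NADPH, 37°C, 15 min. Quenched in ice-cold acidified acetonitrile with deuterated internal standard, then LC/MS/MS. Percent consumed relative to 0 min; control Supersomes; duplicates.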

Data set [2] deals with T1, CYP2A6 (Homo sapiens, UniProt P11509). The experiment in a line: Inhibition of P450 activities by DB289: coumarin 7-hydroxylation. The format is in vitro ADME. To be noted: 3.0 μM DB289, pooled HLMs 0.25 mg/ml. An outline of the steps: as §1
Data set [3] deals with flavin monooxygenase 3 (FMO3) (Homo sapiens, UniProt P31513). Description: Incubation of DB289 with recombinant FMO3. The format is in vitro ADME. The settings on record: FMO3 0.5 mg/ml. An outline of the steps:
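Baculovirus insect-cell-expressed human FMO3 at 0.5 mg/ml. Incubated with substrate under the conditions used for the liver-microsome consumption assay: pH 7.4 phosphate, MgCl2, NADPH, 37°C. Analysed by LC/MS/MS.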

Another data set addresses recombinant human CYP3A7 (Homo sapiens, UniProt P24462). The experiment in a line: DB289 consumption by recombinant CYP3A7. Type of data set: in vitro ADME. To be noted: 3.0 μM DB289, 50 pmol/ml P450, 15 min. In outline:
(§3)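 A second recombinant panel (Supersomes; the CYP2J2, CYP3A7 and CYP4F forms coexpressed with reductase and cytochrome b5). Each enzyme was incubated alone with 3.0 μM substrate and NADPH in pH 7.4 phosphate/MgCl2 at 37°C for 15 min. Acetonitrile quench with internal standard, centrifugation, LC/MS/MS. Percent consumed normalised to 0 min. Control Supersomes; means of duplicates.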

The next data set concerns the target recombinant human CYP2C8 (Homo sapiens, UniProt P10632). The experiment in a line: DB289 consumption by recombinant CYP2C8. The format is in vitro ADME. The settings on record: 3.0 μM DB289, 100 pmol/ml P450, 15 min. An outline of the steps:
as §2

The target of another data set is recombinant human CYP1A2 (Homo sapiens, UniProt P05177). The experiment in a line: Kinetics of M1 formation by recombinant CYP1A2. Type of data set: in vitro ADME. An outline of the steps: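 Recombinant P450 (10–50 pmol/ml) with substrate from 0.05 μM upward, under initial-rate conditions (<20% consumption). 250 μl at 37°C, started with NADPH after 5 min equilibration. Run times: 2 min for CYP1A1/1A2; 5 min for CYP1B1, 2J2 and 4F2; 15 min for CYP2C8, 4F3B and 4F12. M1 measured by LC/MS/MS. Mean of duplicates fitted to Michaelis-Menten; CLint = Vmax/Km.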

The nature of data set [4]: DB289 consumption in 10 individual HLM samples, correlation analysis. The format is in vitro ADME, human. To be noted: 0.3 μM DB289. In outline:
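Ten individual human liver microsome samples, each characterised by the supplier for P450 marker activities. Standard NADPH incubations at 37°C began with 0.3 μM substrate. Rate of disappearance measured by LC/MS/MS and plotted against each P450 marker activity. Pearson r calculated; p < 0.05 taken as significant.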

The next data set addresses recombinant human CYP2B6 (Homo sapiens, UniProt P20813). The experiment in a line: DB289 consumption by recombinant CYP2B6. The format is in vitro ADME. The settings on record: 3.0 μM DB289, 50 pmol/ml P450, 15 min. An outline of the steps: as §2
In a further data set the target is recombinant human CYP3A4 (Homo sapiens, UniProt P08684). Description: DB289 consumption by recombinant CYP3A4. The format is in vitro ADME. The settings on record: 3.0 μM DB289, 50 pmol/ml P450, 15 min. An outline of the steps: as §2
The target of data set [5] is T1, CYP2A6. The experiment in a line: DB289 consumption by recombinant CYP2A6. Type of data set: in vitro ADME. To be noted: 3.0 μM DB289, 50 pmol/ml P450, 15 min. An outline of the steps: as §2
In the next data set the target is recombinant human CYP1B1 (Homo sapiens, UniProt Q16678). The experiment in a line: DB289 consumption by recombinant CYP1B1. Type of data set: in vitro ADME. The settings on record: 3.0 μM DB289, 50 pmol/ml P450, 15 min. In outline:
as §2

In data set [6] the target is recombinant human CYP4F3A (Homo sapiens, UniProt Q08477). The experiment in a line: DB289 consumption by recombinant CYP4F3A. The format is in vitro ADME. The settings on record: 3.0 μM DB289, up to 120 min.
The next data set has as its target T2, CYP2J2 (Homo sapiens, UniProt P51589).
T2 sequence (P51589 1-502): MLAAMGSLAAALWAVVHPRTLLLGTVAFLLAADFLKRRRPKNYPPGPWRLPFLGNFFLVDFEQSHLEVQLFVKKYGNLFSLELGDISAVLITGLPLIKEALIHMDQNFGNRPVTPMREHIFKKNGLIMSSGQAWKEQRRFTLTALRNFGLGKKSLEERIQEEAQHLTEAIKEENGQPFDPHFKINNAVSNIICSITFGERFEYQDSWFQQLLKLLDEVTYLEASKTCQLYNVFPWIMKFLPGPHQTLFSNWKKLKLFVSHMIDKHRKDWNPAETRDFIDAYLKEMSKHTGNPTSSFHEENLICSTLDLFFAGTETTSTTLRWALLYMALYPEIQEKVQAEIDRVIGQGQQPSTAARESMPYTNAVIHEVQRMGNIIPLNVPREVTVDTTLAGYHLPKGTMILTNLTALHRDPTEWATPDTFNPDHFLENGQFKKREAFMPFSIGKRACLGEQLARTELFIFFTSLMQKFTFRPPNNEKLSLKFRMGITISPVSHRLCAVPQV
Description: DB289 consumption by recombinant CYP2J2. Type of data set: in vitro ADME. The settings on record: 3.0 μM DB289, 50 pmol/ml P450, 15 min. In outline: as §3

Data set [7] has as its target T3, CYP2C9 (Homo sapiens, UniProt P11712). The experiment in a line: DB289 consumption by recombinant CYP2C9. The format is in vitro ADME. The settings on record: 3.0 μM DB289, 100 pmol/ml P450, 15 min. An outline of the steps:
as §2

For the next data set, the target named is recombinant human CYP1A1 (Homo sapiens, UniProt P04798). The experiment in a line: DB289 consumption by recombinant CYP1A1. The format is in vitro ADME. The settings on record: 3.0 μM DB289, 50 pmol/ml P450, 15 min. An outline of the steps: as §2
Data set [8] deals with T3, CYP2C9. Description: Inhibition of P450 activities by DB289: diclofenac 4′-hydroxylation. Type of data set: in vitro ADME. The settings on record: 3.0 μM DB289, pooled HLMs 0.25 mg/ml. In outline:
as §1

T1 sequence (P11509 whole entry): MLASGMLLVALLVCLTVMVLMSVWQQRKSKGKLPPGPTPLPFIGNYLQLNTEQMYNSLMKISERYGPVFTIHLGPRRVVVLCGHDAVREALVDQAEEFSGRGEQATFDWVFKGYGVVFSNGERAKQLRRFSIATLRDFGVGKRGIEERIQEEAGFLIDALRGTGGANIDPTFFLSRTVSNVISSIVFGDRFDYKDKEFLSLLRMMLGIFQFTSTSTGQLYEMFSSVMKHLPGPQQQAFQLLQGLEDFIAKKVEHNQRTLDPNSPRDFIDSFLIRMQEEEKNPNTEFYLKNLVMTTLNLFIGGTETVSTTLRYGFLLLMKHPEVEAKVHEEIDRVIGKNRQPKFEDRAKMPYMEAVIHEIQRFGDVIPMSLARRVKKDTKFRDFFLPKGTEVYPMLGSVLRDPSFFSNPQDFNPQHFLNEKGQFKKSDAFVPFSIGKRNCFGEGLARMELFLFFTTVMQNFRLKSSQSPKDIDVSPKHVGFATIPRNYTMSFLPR
T3 sequence (P11712 whole entry): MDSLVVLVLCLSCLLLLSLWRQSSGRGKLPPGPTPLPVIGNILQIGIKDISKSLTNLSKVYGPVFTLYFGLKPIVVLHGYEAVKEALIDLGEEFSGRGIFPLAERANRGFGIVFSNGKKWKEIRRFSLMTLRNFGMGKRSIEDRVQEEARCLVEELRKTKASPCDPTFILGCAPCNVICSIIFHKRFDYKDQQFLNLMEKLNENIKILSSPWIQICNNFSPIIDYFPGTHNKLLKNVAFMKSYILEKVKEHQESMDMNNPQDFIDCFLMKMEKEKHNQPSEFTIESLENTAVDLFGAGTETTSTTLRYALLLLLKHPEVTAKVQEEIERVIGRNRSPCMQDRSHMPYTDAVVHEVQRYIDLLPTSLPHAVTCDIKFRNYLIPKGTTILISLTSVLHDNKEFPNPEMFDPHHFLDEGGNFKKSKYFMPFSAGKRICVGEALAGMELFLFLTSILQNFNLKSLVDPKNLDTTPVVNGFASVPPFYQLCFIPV
Chain of recombinant human CYP1A1 (P04798 whole entry): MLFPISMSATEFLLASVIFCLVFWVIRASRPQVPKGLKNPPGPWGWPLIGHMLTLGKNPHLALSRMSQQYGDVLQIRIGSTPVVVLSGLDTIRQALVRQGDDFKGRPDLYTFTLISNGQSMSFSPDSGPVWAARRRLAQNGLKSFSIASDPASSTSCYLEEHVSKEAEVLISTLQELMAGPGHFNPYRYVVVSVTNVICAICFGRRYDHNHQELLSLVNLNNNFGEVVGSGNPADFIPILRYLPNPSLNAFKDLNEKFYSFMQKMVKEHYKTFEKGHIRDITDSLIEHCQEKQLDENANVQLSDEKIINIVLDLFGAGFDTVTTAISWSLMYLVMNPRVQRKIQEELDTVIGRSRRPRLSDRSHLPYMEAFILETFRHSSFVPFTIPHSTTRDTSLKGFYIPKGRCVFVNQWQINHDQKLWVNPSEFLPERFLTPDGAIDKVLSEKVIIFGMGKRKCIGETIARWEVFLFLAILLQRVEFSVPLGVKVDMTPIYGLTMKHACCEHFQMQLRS
Chain of recombinant human CYP2C8 (P10632 whole entry): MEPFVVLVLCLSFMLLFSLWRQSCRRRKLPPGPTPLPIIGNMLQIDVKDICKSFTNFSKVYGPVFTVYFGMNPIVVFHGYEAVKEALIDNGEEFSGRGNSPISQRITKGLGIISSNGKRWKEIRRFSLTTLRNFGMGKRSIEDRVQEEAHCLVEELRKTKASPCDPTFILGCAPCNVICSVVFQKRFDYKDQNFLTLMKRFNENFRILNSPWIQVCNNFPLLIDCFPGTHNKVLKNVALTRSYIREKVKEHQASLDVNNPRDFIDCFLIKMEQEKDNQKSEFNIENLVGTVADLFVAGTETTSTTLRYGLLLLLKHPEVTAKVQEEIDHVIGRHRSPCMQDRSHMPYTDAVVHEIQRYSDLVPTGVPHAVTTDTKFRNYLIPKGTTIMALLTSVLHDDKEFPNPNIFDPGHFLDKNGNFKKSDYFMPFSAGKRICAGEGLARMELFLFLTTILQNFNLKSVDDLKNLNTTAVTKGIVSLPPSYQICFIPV
Chain of recombinant human CYP3A5 (P20815 whole entry): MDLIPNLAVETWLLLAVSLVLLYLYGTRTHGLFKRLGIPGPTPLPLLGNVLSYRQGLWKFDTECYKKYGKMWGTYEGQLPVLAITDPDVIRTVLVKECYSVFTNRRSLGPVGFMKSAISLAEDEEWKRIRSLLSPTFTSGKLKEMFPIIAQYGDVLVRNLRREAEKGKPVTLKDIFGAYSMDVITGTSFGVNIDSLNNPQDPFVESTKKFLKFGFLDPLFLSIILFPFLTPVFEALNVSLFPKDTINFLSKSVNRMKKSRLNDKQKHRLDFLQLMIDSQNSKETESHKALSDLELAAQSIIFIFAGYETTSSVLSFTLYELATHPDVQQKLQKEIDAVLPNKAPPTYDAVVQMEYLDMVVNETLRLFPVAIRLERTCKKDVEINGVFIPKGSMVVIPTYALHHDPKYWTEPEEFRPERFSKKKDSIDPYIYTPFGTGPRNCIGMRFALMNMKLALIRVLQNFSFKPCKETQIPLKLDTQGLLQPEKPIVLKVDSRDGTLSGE
Chain of recombinant human CYP2B6 (P20813 whole entry): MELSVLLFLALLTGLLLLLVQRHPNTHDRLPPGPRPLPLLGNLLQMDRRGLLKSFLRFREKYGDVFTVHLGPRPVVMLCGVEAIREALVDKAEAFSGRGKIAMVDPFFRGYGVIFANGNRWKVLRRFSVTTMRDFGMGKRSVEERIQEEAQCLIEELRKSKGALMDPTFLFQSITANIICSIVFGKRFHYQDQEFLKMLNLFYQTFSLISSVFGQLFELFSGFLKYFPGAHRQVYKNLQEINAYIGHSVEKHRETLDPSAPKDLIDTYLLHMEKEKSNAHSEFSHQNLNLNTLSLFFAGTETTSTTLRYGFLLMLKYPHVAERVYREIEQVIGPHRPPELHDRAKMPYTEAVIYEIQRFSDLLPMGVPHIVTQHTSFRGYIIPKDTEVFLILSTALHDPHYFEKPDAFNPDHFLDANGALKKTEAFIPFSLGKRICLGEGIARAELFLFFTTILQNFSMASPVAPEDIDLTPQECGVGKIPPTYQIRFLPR
Chain of recombinant human CYP3A4 (P08684 2-503 limits assumed): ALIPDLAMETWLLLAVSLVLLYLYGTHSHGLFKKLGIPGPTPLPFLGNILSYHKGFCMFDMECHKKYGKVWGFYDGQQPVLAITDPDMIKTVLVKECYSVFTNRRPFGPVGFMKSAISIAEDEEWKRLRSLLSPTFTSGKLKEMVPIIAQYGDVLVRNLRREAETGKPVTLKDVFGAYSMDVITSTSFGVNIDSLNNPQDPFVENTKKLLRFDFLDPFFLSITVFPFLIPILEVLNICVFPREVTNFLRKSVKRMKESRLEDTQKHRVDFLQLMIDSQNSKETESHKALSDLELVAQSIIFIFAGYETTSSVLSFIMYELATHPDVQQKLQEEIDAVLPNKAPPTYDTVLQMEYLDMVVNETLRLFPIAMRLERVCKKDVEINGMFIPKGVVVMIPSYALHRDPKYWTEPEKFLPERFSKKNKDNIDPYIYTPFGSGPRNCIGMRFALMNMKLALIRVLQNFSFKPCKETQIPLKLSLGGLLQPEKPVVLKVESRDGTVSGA
Chain of recombinant human CYP1A2 (P05177 2-516 limits assumed): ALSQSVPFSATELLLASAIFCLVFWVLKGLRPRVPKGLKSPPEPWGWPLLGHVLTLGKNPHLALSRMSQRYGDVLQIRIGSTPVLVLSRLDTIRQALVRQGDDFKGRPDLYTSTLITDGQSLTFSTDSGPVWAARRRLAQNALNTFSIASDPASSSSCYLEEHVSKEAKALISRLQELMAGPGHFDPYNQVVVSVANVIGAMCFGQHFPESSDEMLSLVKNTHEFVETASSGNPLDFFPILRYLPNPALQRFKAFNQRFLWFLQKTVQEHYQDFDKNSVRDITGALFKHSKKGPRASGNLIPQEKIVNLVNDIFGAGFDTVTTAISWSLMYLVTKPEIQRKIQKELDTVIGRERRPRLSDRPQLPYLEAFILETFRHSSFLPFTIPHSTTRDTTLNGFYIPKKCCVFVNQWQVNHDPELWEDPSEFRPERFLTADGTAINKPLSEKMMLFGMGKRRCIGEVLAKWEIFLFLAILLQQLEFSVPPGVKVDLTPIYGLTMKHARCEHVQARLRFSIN
Chain of recombinant human CYP4F3A (Q08477 whole entry): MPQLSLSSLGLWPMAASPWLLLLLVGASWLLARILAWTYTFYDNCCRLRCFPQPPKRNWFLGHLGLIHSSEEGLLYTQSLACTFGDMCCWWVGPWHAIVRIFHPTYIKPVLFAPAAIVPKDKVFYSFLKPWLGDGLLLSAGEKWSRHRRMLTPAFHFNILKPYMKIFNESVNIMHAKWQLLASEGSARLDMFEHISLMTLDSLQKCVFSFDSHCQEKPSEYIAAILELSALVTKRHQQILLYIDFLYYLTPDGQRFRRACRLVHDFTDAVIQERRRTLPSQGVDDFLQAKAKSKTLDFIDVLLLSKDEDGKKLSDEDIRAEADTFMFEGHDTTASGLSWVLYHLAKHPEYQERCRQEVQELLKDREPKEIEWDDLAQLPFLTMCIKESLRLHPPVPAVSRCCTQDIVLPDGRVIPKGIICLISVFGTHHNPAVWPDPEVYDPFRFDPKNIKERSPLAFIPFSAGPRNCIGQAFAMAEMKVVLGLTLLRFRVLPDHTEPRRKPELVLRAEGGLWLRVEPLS

As to `CON=C(N)c1ccc(-c2ccc(-c3ccc(C(N)=NOC)cc3)o2)cc1` [DB289, 2,5-bis(4-amidinophenyl)furan-bis-O-methylamidoxime], the “inhibition of CYP3A activity” value with CYP3A4/5 is “minimal to no inhibition”. In data set [1], the “half-life in pooled HLM” value is on record as 12 min. Also, the “time by which DB289 was completely consumed” value in data set [1] is reported as not above 120 min. Moreover, the “percentage of substrate consumed” value on recombinant human CYP3A5 is given as 8%; at recombinant human CYP3A7, “less than 5%”; at recombinant human CYP2C8, 5%; at recombinant human CYP2B6, “less than 5%”; at recombinant human CYP3A4, 18%; at CYP2A6 [5], “less than 5%”. The “percentage of substrate consumed” value on recombinant human CYP1B1 is recorded as 46%; on CYP2J2 it was 85%; at CYP2C9 [7], “less than 5%”; at recombinant human CYP1A1 it was 82%. Also, at CYP2A6 [2], the “inhibition of CYP2A6 activity” value was “minimal to no inhibition”. In addition, in data set [3], the “metabolism of DB289 by recombinant human FMO3” value is “did not show any detectable metabolism”. Also, the “efficiency of CYP1A2 relative to CYP3A4, 2D6, 2E1, or 3A5 (intrinsic or maximal clearance)” value on recombinant human CYP1A2 is recorded as not below 300 fold. The “variation of rate of DB289 consumption among 10 individual HLMs” value in data set [4] was determined as 4 fold. Besides, the DB289 consumption entry in [6] is listed as “little DB289 consumption”. Moreover, the “inhibition of CYP2C9 activity” value against CYP2C9 [8] is 20−25%.

For the origin of these results see article PMC2077835 (Drug metabolism and disposition: the biological fate of …, 2006).
